Where two headings read alike, the source gives them in different places.
Test system: patients with relapsed/refractory lymphoma
Type: in vivo, human
Details: for Drug-related grade ⩾3 AE: Renal failure: includes renal failure acute; for Drug-related AE: PN NEC: peripheral neuropathy, high-level term
Summary of the method: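 Open-label phase 1 in patients with relapsed/refractory lymphoma after ⩾2 prior therapies. Dosing started at one patient per level with doubling from 0.125 to 1.0 mg/m2, then followed a 3+3 schema up to 3.11 mg/m2. DLTs were assessed in cycle 1, and AEs were graded by NCI-CTCAE v3.0.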

CC(C)C[C@H](NC(=O)CNC(=O)c1cc(Cl)ccc1Cl)B(O)O [ixazomib]
Drug-related AE: Paresthesia (dose 1.76 mg/m^2 (n=7)): 0 n
Drug-related AE: Peripheral edema (dose 1.76 mg/m^2 (n=7)): 1 n
Drug-related AE: Pyrexia (dose 1.76 mg/m^2 (n=7)): 3 n
Drug-related AE: Thrombocytopenia (dose 1.76 mg/m^2 (n=7)): 2 n
Drug-related AE: Vomiting (dose 1.76 mg/m^2 (n=7)): 4 n
Drug-related grade ⩾3 AE: Any grade ⩾3 AE (dose 1.76 mg/m^2 (n=7)): 3 n
Drug-related grade ⩾3 AE: Dehydration (dose 1.76 mg/m^2 (n=7)): 0 n
Drug-related grade ⩾3 AE: Diarrhea (dose 1.76 mg/m^2 (n=7)): 0 n
Drug-related grade ⩾3 AE: Lymphopenia (dose 1.76 mg/m^2 (n=7)): 0 n
Drug-related grade ⩾3 AE: Neutropenia (dose 1.76 mg/m^2 (n=7)): 1 n
Drug-related grade ⩾3 AE: Thrombocytopenia (dose 1.76 mg/m^2 (n=7)): 1 n
Drug-related AE: Abdominal pain (dose 2.34 mg/m^2 (n=10)): 2 n
Drug-related AE: Any AE (dose 2.34 mg/m^2 (n=10)): 10 n
Drug-related AE: Arthralgia (dose 2.34 mg/m^2 (n=10)): 1 n
Drug-related AE: Chills (dose 2.34 mg/m^2 (n=10)): 1 n
Drug-related AE: Constipation (dose 2.34 mg/m^2 (n=10)): 0 n
Drug-related AE: Cough (dose 2.34 mg/m^2 (n=10)): 1 n
Drug-related AE: Decreased appetite (dose 2.34 mg/m^2 (n=10)): 0 n
Drug-related AE: Decreased platelet count (dose 2.34 mg/m^2 (n=10)): 0 n
Drug-related AE: Diarrhea (dose 2.34 mg/m^2 (n=10)): 2 n
Drug-related AE: Dysgeusia (dose 2.34 mg/m^2 (n=10)): 1 n
Drug-related AE: Fatigue (dose 2.34 mg/m^2 (n=10)): 2 n
Drug-related AE: Headache (dose 2.34 mg/m^2 (n=10)): 1 n
Drug-related AE: Hypokalemia (dose 2.34 mg/m^2 (n=10)): 0 n
Drug-related AE: Lymphopenia (dose 2.34 mg/m^2 (n=10)): 2 n
Drug-related AE: Nausea (dose 2.34 mg/m^2 (n=10)): 1 n
Drug-related AE: Neutropenia (dose 2.34 mg/m^2 (n=10)): 3 n
Drug-related AE: Oral herpes (dose 2.34 mg/m^2 (n=10)): 1 n
Drug-related AE: Pain in extremity (dose 2.34 mg/m^2 (n=10)): 2 n
Drug-related AE: Paresthesia (dose 2.34 mg/m^2 (n=10)): 1 n
Drug-related AE: Peripheral edema (dose 2.34 mg/m^2 (n=10)): 2 n
Drug-related AE: Pyrexia (dose 2.34 mg/m^2 (n=10)): 2 n
Drug-related AE: Thrombocytopenia (dose 2.34 mg/m^2 (n=10)): 2 n
Drug-related AE: Vomiting (dose 2.34 mg/m^2 (n=10)): 1 n
Drug-related grade ⩾3 AE: Any grade ⩾3 AE (dose 2.34 mg/m^2 (n=10)): 4 n
Drug-related grade ⩾3 AE: Dehydration (dose 2.34 mg/m^2 (n=10)): 0 n
Drug-related grade ⩾3 AE: Diarrhea (dose 2.34 mg/m^2 (n=10)): 0 n
Drug-related grade ⩾3 AE: Lymphopenia (dose 2.34 mg/m^2 (n=10)): 1 n
Drug-related grade ⩾3 AE: Neutropenia (dose 2.34 mg/m^2 (n=10)): 3 n
Drug-related grade ⩾3 AE: Thrombocytopenia (dose 2.34 mg/m^2 (n=10)): 1 n
Drug-related AE: Abdominal pain (dose 3.11 mg/m^2 (n=5)): 2 n
Drug-related AE: Any AE (dose 3.11 mg/m^2 (n=5)): 5 n
Drug-related AE: Arthralgia (dose 3.11 mg/m^2 (n=5)): 2 n
Drug-related AE: Chills (dose 3.11 mg/m^2 (n=5)): 1 n
Drug-related AE: Constipation (dose 3.11 mg/m^2 (n=5)): 3 n
Drug-related AE: Cough (dose 3.11 mg/m^2 (n=5)): 1 n
Drug-related AE: Decreased appetite (dose 3.11 mg/m^2 (n=5)): 3 n
Drug-related AE: Decreased platelet count (dose 3.11 mg/m^2 (n=5)): 2 n
Drug-related AE: Diarrhea (dose 3.11 mg/m^2 (n=5)): 4 n
Drug-related AE: Dysgeusia (dose 3.11 mg/m^2 (n=5)): 0 n
Drug-related AE: Fatigue (dose 3.11 mg/m^2 (n=5)): 2 n
Drug-related AE: Headache (dose 3.11 mg/m^2 (n=5)): 1 n
Drug-related AE: Hypokalemia (dose 3.11 mg/m^2 (n=5)): 2 n
Drug-related AE: Lymphopenia (dose 3.11 mg/m^2 (n=5)): 1 n
Drug-related AE: Nausea (dose 3.11 mg/m^2 (n=5)): 2 n
Drug-related AE: Neutropenia (dose 3.11 mg/m^2 (n=5)): 1 n
Drug-related AE: Oral herpes (dose 3.11 mg/m^2 (n=5)): 1 n
Drug-related AE: Pain in extremity (dose 3.11 mg/m^2 (n=5)): 1 n
Drug-related AE: Paresthesia (dose 3.11 mg/m^2 (n=5)): 0 n
Drug-related AE: Peripheral edema (dose 3.11 mg/m^2 (n=5)): 1 n
Drug-related AE: Pyrexia (dose 3.11 mg/m^2 (n=5)): 0 n
Drug-related AE: Thrombocytopenia (dose 3.11 mg/m^2 (n=5)): 1 n
Drug-related AE: Vomiting (dose 3.11 mg/m^2 (n=5)): 3 n
Drug-related grade ⩾3 AE: Any grade ⩾3 AE (dose 3.11 mg/m^2 (n=5)): 3 n
Drug-related grade ⩾3 AE: Dehydration (dose 3.11 mg/m^2 (n=5)): 2 n
Drug-related grade ⩾3 AE: Diarrhea (dose 3.11 mg/m^2 (n=5)): 3 n
Drug-related grade ⩾3 AE: Lymphopenia (dose 3.11 mg/m^2 (n=5)): 1 n
Drug-related grade ⩾3 AE: Neutropenia (dose 3.11 mg/m^2 (n=5)): 1 n
Drug-related grade ⩾3 AE: Thrombocytopenia (dose 3.11 mg/m^2 (n=5)): 1 n
Drug-related AE: Abdominal pain (dose 0.125–1.0 mg/m^2 (n=4)): 0 n
Drug-related AE: Any AE (dose 0.125–1.0 mg/m^2 (n=4)): 4 n
Drug-related AE: Arthralgia (dose 0.125–1.0 mg/m^2 (n=4)): 0 n
Drug-related AE: Chills (dose 0.125–1.0 mg/m^2 (n=4)): 0 n
Drug-related AE: Constipation (dose 0.125–1.0 mg/m^2 (n=4)): 0 n
Drug-related AE: Cough (dose 0.125–1.0 mg/m^2 (n=4)): 0 n
Drug-related AE: Decreased appetite (dose 0.125–1.0 mg/m^2 (n=4)): 1 n
Drug-related AE: Decreased platelet count (dose 0.125–1.0 mg/m^2 (n=4)): 0 n
Drug-related AE: Diarrhea (dose 0.125–1.0 mg/m^2 (n=4)): 1 n
Drug-related AE: Dysgeusia (dose 0.125–1.0 mg/m^2 (n=4)): 0 n
Drug-related AE: Fatigue (dose 0.125–1.0 mg/m^2 (n=4)): 3 n
Drug-related AE: Headache (dose 0.125–1.0 mg/m^2 (n=4)): 2 n
Drug-related AE: Hypokalemia (dose 0.125–1.0 mg/m^2 (n=4)): 1 n
Drug-related AE: Lymphopenia (dose 0.125–1.0 mg/m^2 (n=4)): 0 n
Drug-related AE: Nausea (dose 0.125–1.0 mg/m^2 (n=4)): 1 n
Drug-related AE: Neutropenia (dose 0.125–1.0 mg/m^2 (n=4)): 0 n
Drug-related AE: Oral herpes (dose 0.125–1.0 mg/m^2 (n=4)): 0 n
Drug-related AE: Pain in extremity (dose 0.125–1.0 mg/m^2 (n=4)): 0 n
Drug-related AE: Paresthesia (dose 0.125–1.0 mg/m^2 (n=4)): 1 n
Drug-related AE: Peripheral edema (dose 0.125–1.0 mg/m^2 (n=4)): 0 n
Drug-related AE: Pyrexia (dose 0.125–1.0 mg/m^2 (n=4)): 0 n
Drug-related AE: Thrombocytopenia (dose 0.125–1.0 mg/m^2 (n=4)): 1 n
Drug-related AE: Vomiting (dose 0.125–1.0 mg/m^2 (n=4)): 0 n
Drug-related grade ⩾3 AE: Any grade ⩾3 AE (dose 0.125–1.0 mg/m^2 (n=4)): 1 n
Drug-related grade ⩾3 AE: Dehydration (dose 0.125–1.0 mg/m^2 (n=4)): 0 n
Drug-related grade ⩾3 AE: Diarrhea (dose 0.125–1.0 mg/m^2 (n=4)): 0 n
Drug-related grade ⩾3 AE: Lymphopenia (dose 0.125–1.0 mg/m^2 (n=4)): 0 n
Drug-related grade ⩾3 AE: Neutropenia (dose 0.125–1.0 mg/m^2 (n=4)): 0 n
Drug-related grade ⩾3 AE: Thrombocytopenia (dose 0.125–1.0 mg/m^2 (n=4)): 0 n
Drug-related peripheral neuropathy (PN), patients (grade 1 or 2, all doses, n=30): 13%
Drug-related grade ⩾3 AE: Renal failure (all doses, Total (n=30)): 2 (7) n (%)
Drug-related grade ⩾3 AE: Renal failure (dose 1.4 mg/m^2 (n=4)): 0 n
Drug-related grade ⩾3 AE: Renal failure (dose 1.76 mg/m^2 (n=7)): 0 n
Drug-related grade ⩾3 AE: Renal failure (dose 2.34 mg/m^2 (n=10)): 0 n
Drug-related grade ⩾3 AE: Renal failure (dose 3.11 mg/m^2 (n=5)): 2 n
Drug-related grade ⩾3 AE: Renal failure (dose 0.125–1.0 mg/m^2 (n=4)): 0 n
Drug-related AE: PN NEC (all doses, Total (n=30)): 4 (13) n (%)
Drug-related AE: PN NEC (dose 1.4 mg/m^2 (n=4)): 0 n
Drug-related AE: PN NEC (dose 1.76 mg/m^2 (n=7)): 2 n
Drug-related AE: PN NEC (dose 2.34 mg/m^2 (n=10)): 0 n
Drug-related AE: PN NEC (dose 3.11 mg/m^2 (n=5)): 1 n
Drug-related AE: PN NEC (dose 0.125–1.0 mg/m^2 (n=4)): 1 n

Reference: PMC4220649 (Blood Cancer Journal, 2014)
